Source: publication PMC6506245 (Science Advances, 2019)
Like-named read-outs stand apart in the source and are kept apart here. Blank lines part the entries; values can stand above or below the compound they belong to. Bridge positions count the residues as written; N and C are the ends. Square brackets hold non-standard residues; d marks the D form. Peptide text beside a SMILES is read from it. * marks the point of attachment. Biotin = O=C1N[C@H]2[C@H](CS[C@H]2CCCCC(=O)*)N1; 2Nal = N[C@@H](Cc1ccc2ccccc2c1)C(=O)O; S5 = C=CCCC[C@](C)(N)C(=O)O

Tests used:
β-cat [1] = molecular target: T1, β-cat (Homo sapiens, UniProt P35222); assay: HTRF binding assay
T1 sequence (P35222 1-781): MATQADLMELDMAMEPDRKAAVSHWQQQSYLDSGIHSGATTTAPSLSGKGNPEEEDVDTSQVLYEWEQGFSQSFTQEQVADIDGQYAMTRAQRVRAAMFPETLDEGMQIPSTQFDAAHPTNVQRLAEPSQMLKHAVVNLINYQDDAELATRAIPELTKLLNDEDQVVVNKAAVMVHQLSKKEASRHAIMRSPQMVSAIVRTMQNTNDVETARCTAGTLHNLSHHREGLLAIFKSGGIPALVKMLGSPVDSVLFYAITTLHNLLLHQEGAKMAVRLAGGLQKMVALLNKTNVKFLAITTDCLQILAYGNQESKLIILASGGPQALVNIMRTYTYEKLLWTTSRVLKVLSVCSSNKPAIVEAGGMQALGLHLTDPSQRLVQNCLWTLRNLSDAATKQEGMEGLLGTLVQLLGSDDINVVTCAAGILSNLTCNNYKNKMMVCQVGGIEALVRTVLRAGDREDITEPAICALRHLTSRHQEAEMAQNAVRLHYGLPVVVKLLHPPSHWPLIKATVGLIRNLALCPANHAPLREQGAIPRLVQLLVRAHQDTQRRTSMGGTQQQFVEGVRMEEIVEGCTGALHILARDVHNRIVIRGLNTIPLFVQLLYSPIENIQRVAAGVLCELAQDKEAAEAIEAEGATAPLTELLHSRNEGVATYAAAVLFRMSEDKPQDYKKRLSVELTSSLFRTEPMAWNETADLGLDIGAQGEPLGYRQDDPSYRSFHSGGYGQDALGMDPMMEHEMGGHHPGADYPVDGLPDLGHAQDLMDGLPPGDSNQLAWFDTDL

β-cat [2] = molecular target: T1, β-cat; assay: ALPHA binding assay
Colo320DM cells = assay: Colo320DM cell viability assay; type: cell-based, human; settings: read-out: IC50, growth of Colo320DM, 72 h
PK profiling in mice = type: in vivo, BALB/c mice
[3] = Dose-escalating toxicity study; type: in vivo, BALB/c mice
In short: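 BALB/c mice received vehicle control or test compound at 10, 15 or 20 mg/kg by i.p. injection, once daily for 14 days. Serum chemistry and hematology were done after the 2-week treatment and compared with vehicle-treated animals.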

Plasma stability assay = type: in vitro ADME, BALB/c nude mice; settings: BALB/c nude, mouse
[4] = molecular target: histidine-tagged β-catenin (β-cat) protein (UniProt P35222); assay: AlphaScreen or HTRF

Compound: CC[C@H](C)[C@H](NC(=O)[C@H](CC(=O)O)NC(=O)[C@H](CCCNC(=N)N)NC(=O)[C@H](CC(C)C)NC(=O)[C@@H](NC(=O)[C@H](CCC(N)=O)NC(=O)[C@H](CC(C)C)NC(=O)[C@H](CO)NC(=O)[C@H](CCCNC(=N)N)NC(=O)[C@H](CCC(=O)O)NC(=O)[C@H](CCCNC(=N)N)NC(=O)[C@H](Cc1c[nH]cn1)NC(=O)[C@H](CCC(=O)O)NC(=O)[C@H](CC(C)C)NC(=O)[C@H](CCC(N)=O)NC(=O)[C@H](CCC(=O)O)NC(=O)[C@H](CCC(N)=O)NC(=O)[C@H](CO)NC(=O)[C@H](CC(C)C)NC(=O)CCCC[C@@H]1SC[C@@H]2NC(=O)N[C@@H]21)[C@@H](C)O)C(=O)N[C@@H](CCC(N)=O)C(=O)N[C@@H](CCCNC(=N)N)C(=O)N[C@@H](CCSC)C(=O)N[C@@H](CC(C)C)C(=O)N[C@@H](Cc1ccccc1)C(=O)O [BCL9-HD2A] (Biotin-LSQEQLEHRERSLQTLRDIQRMLF-OH)
Kd (β-cat [1]): 38.3 nM
Kd (β-cat [2]): 14.3 nM

Compound: CC[C@H](C)[C@@H]1NC(=O)[C@@](C)(NC(=O)[C@H](CCCNC(=N)N)NC(=O)[C@H](CC(C)C)NC(=O)[C@@H](NC(=O)[C@H](CCC(N)=O)NC(=O)[C@H](CC(C)C)NC(C)=O)[C@@H](C)O)CCCC=CCCC[C@@](C)(C(=O)N[C@@H](CC(C)C)C(=O)N[C@@H](Cc2ccc3ccccc3c2)C(N)=O)NC(=O)[C@H](CCCNC(=N)N)NC(=O)[C@H](CCC(N)=O)NC1=O [hsBCL9CT-24] (Ac-LQTLR[S5]IQR[S5]L[2Nal]-NH2; staple 6-10)
Kd (β-cat [2]): 4.73 nM
IC50 (Colo320DM cells; CellTiter-Glo): 1450 nM
bioavailability (PK profiling in mice; BALB/c, mouse, plasma, sc, 10 mg/kg): 56%
Terminal t1/2 (PK profiling in mice; i.m. 5 mg/kg, BALB/c mice n = 2, table S2A): 10.6 h
survival in toxicity study ([3]; 10, 15, or 20 mg/kg i.p., QD over 14 days): All animals survived the duration of study
serum chemistry and hematology versus vehicle control ([3]; after a 2-week treatment period, 20 mg/kg QD (fig. S4I)): no difference
toxicity in brain, lung, kidney, liver, heart, and spleen tissues by histology ([3]; i.p. QD over 14 days (fig. S4C: 10 mg/kg)): minimal toxicity
half-life at 2 µM (Plasma stability assay): 5.13 h

IC50 (Colo320DM cells; CellTiter-Glo): 15000 nM
Compound: O=C1[C@H](Cc2ccc(O)cc2)N2C(=O)CCN(C(=O)NCc3ccccc3)[C@H]2CN1Cc1cccc2ccccc12 [ICG-001]

IC50 (Colo320DM cells; Homo sapiens, COLO 320DM): 18500 nM
Compound: Cc1cc(-c2ncc(CC(=O)Nc3ccc(-c4cnccn4)cn3)cc2C)ccn1 [LGK-974]

Kd (β-cat [1]): 192 nM
Kd (β-cat [2]): 142 nM
Compound: CCCC[C@H](NC(=O)[C@H](CCCNC(=N)N)NC(=O)[C@H](CCC(N)=O)NC(=O)[C@@H](NC(=O)[C@]1(C)CCCC=CCCC[C@](C)(NC(=O)[C@H](CC(C)C)NC(=O)[C@H](CO)NC(=O)[C@H](CCCNC(=N)N)NC(=O)[C@H](CCC(=O)O)NC(=O)[C@H](CCCNC(=N)N)NC(=O)[C@H](Cc2c[nH]cn2)NC(=O)[C@H](CCC(=O)O)NC(=O)[C@H](CC(C)C)NC(=O)[C@H](CCC(N)=O)NC(=O)[C@H](CCC(=O)O)NC(=O)[C@H](CCC(N)=O)NC(=O)[C@H](CO)NC(=O)[C@H](CC(C)C)NC(C)=O)C(=O)N[C@@H]([C@@H](C)O)C(=O)N[C@@H](CC(C)C)C(=O)N[C@@H](CCCNC(=N)N)C(=O)N1)[C@@H](C)CC)C(=O)N[C@@H](CC(C)C)C(=O)N[C@@H](Cc1ccccc1)C(N)=O [SAH-BCL9B]

Kd [4]: 4.21 nM
Compound: hsBCL9CT-24 (hydrocarbon-stapled BCL9-HD2 peptide)

remaining at 1 h, 2 µM (Plasma stability assay): 0.02%
Compound: CCN(CC)CCOC(=O)c1ccc(N)cc1 [Procaine, reference compound]
